Assay results from different studies.
Protocols differ between the studies behind these lines.
Target: Ephrin type-A receptor 7 (EPHA7, Homo sapiens, UniProt Q15375)

SMILES	read-out	mode	technique	concentration	quantity	value
Cc1cnc(NC2CCOCC2)nc1-n1cnc(C(=O)NC(CN)c2cc(F)cc(Cl)c2)c1 (stereo not drawn)	enzyme activity	inhibitor	radiometric	1 µM	remaining activity	88%
CCCOc1ccc([C@H]2[C@H](C(=O)O)[C@@H](c3ccc4c(c3)OCO4)CN2CC(=O)Nc2c(CC)cccc2CC)cc1	cell-free assay		competition with immobilised ligand	1 µM	remaining binding	98%
CCCS(=O)(=O)Nc1ccc(F)c(C(=O)c2c[nH]c3ncc(-c4ccc(Cl)cc4)cc23)c1F	enzyme activity	inhibitor		1 µM	inhibition	< 10%
CNC(=O)c1cc2c(Oc3ccc(NC(=O)C4(C(=O)Nc5ccc(F)cc5)CC4)cc3)ccnc2cc1OC	enzyme activity	inhibitor	radiometric	1 µM	inhibition	96%
CC(C)(C)c1nc(-c2cccc(NS(=O)(=O)c3c(F)cccc3F)c2F)c(-c2ccnc(N)n2)s1	enzyme activity	inhibitor	radiometric	1 µM	remaining activity	102%
COc1cccc2c(NCc3ccccc3)nc(-n3c(N)nc4ccccc43)nc12	target engagement in cells	inhibitor	chemoproteomics	20 mM	inhibition	2.9%
O=C1Nc2ccc(Cl)cc2C1=Cc1cc(Cl)c(O)c(Cl)c1	cell-free assay			0.5 µM	remaining signal	97.5%
Cc1ccc(C(=O)NCc2ccsc2)cc1C#Cc1cn(C(C)C)c2ncnc(N)c12	enzyme activity	inhibitor		1 µM	activity vs control	21%
CNC(=O)c1cc(Oc2ccc(NC(=O)Nc3ccc(Cl)c(C(F)(F)F)c3)cc2)ccn1	enzyme activity	inhibitor		10 µM	inhibition	90%
COc1ccc2c(c1)O[C@@H](c1ccc(OC)c(OC)c1)C[C@H]2NC(=O)C1(c2ccc3c(c2)OC(F)(F)O3)CC1	cell-free assay		competition with immobilised ligand	1 µM	remaining binding	86%
Nc1ncnc2occ(-c3ccc(NC(=O)Nc4cc(C(F)(F)F)ccc4F)cc3)c12	cell-free assay			20 µM	remaining signal	0%
Cc1ccc(NC(=O)c2ccc(C)c(C(F)(F)F)c2)cc1C#Cc1nn(C2CCC(O)CC2)c2ncnc(N)c12 (stereo not drawn)	cell-free assay			10 µM	remaining signal	0%
Cc1c(C(=O)O)cc(-c2ccc(C3CCNCC3)cc2)c2ccc(-c3ccc(C(F)(F)F)cc3)cc12	cell-free assay		competition with immobilised ligand	1 µM	remaining binding	100%
CC(C)(O)[C@H]1CC[C@H](Nc2ccc3ncc(-c4cccc(C(F)(F)F)c4)n3n2)CC1	enzyme activity	inhibitor		1 µM	remaining activity	93.3%
Cc1ccc(Nc2nccc(N(C)c3ccc4c(C)n(C)nc4c3)n2)cc1S(N)(=O)=O	enzyme activity	inhibitor		0.3 µM	inhibition	1%
CO[C@@H](C)c1c(Nc2ccc([C@@H](N(C)C(=O)C3CCS(=O)(=O)CC3)C(F)(F)F)cc2)cnc2cc(Cl)nn12	cell-free assay		competition with immobilised ligand	1 µM	remaining binding	87%
CCN(CC)CCNC(=O)c1c(C)[nH]c(/C=C2\C(=O)Nc3ccc(F)cc32)c1C	enzyme activity	inhibitor		10 µM	inhibition	78%
C[C@@H](c1cccc(C#N)c1)n1cc(Cl)cc(C(N)=O)c1=N	cell-free assay		competition with immobilised ligand	1 µM	remaining binding	100%
O=C(Nc1cnn(-c2csc(C(=O)NC3COC3)c2)c1)Nc1c(F)cccc1Cl	enzyme activity	inhibitor		5 µM	remaining activity	91.2%
O=C1NC(=O)c2cc(Nc3ccc(F)cc3)c(Nc3ccc(F)cc3)cc21	cell-free assay			0.5 µM	remaining signal	84.6%
O=C(NCc1ncc(C(F)(F)F)cc1Cl)c1ccc2c(c1)C1(CCS(=O)(=O)CC1)[C@H](C1CC1)N2S(=O)(=O)c1ccc(F)cc1	cell-free assay		competition with immobilised ligand	1 µM	remaining binding	100%
